From ChEMBL document CHEMBL1124774, “Synthesis and biological activity of some derivatives of rifamycin P” (1990) come the findings set out here.

Converted amounts (≈) assume the structure as drawn.

What all share (type): functional
One experiment deals with Neisseria gonorrhoeae. The experiment is described as follows: In vitro antibacterial activity of compound against Neisseria gonorrhoeae ISM 68/126.
In experiment [1] the test system is Staphylococcus epidermidis. In words: In vitro antibacterial activity of compound against Staphylococcus epidermidis ATCC 12228. The gist of the method: (§1)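 Twofold microdilution MIC in Iso-Sensitest broth over 128-0.0001 µg/mL. Inoculum was 10^4 cfu/mL, with incubation at 37 °C for 18-24 h.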
Another experiment has as its system Streptococcus pyogenes. In words: In vitro antibacterial activity of compound against Streptococcus pyogenes C 203 SKF 13400. The gist of the method:
(§2)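 Streptococcal MICs were run by twofold microdilution in Todd-Hewitt broth over 128-0.0001 µg/mL. Inoculum was 10^4 cfu/mL, with incubation at 37 °C for 18-24 h.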

In the next experiment the test system is Proteus vulgaris. The experiment is described as follows: In vitro antibacterial activity of compound against Proteus vulgaris X19H ATCC 881.
Another experiment concerns Streptococcus pneumoniae. In words: In vitro antibacterial activity of compound against Streptococcus pneumoniae UC 41. The gist of the method:
as §2

The subject of a further experiment is Enterococcus faecalis. In words: In vitro antibacterial activity of compound against Streptococcus faecalis ATCC 7080. The gist of the method:
as §1

The next experiment deals with Staphylococcus aureus. In words: In vitro antibacterial activity of compound against Staphylococcus aureus Tour L 165. The gist of the method:
as §1

The test system of a further experiment is Escherichia coli. The experiment is described as follows: In vitro antibacterial activity of compound against Escherichia coli SKF 12140.
For the next experiment, the system named is Haemophilus influenzae. In words: In vitro antibacterial activity of compound against Haemophilus influenzae ATCC 19418.
The test system of another experiment is Klebsiella pneumoniae. The experiment is described as follows: In vitro antibacterial activity of compound against Klebsiella pneumoniae ISM.
The test system of another experiment is Pseudomonas aeruginosa. The experiment is described as follows: In vitro antibacterial activity of compound against Pseudomonas aeruginosa ATCC 10145. The gist of the method:
as §1

Experiment [2] deals with Mycobacterium tuberculosis. The experiment is described as follows: In vitro antibacterial activity of compound against Mycobacterium tuberculosis H37Rv ATCC 9660.

Consider `COC1/C=C/OC2(C)Oc3c(C)c(O)c4c(O)c(c5sc(N6CCNCC6)nc5c4c3C2=O)NC(=O)/C(C)=C\C=C\C(C)C(O)C(C)C(O)C(C)C(OC(C)=O)C1C` (stereo unspecified), for which the MIC against Neisseria gonorrhoeae is 0.125 µg/mL (≈ 0.152 µM); in [1] it was 0.063 µg/mL (≈ 0.0766 µM); with Streptococcus pyogenes, 0.125 µg/mL (≈ 0.152 µM); with Proteus vulgaris, 8 µg/mL (≈ 9.72 µM); against Streptococcus pneumoniae, 0.063 µg/mL (≈ 0.0766 µM); against Enterococcus faecalis, 2 µg/mL (≈ 2.43 µM). Moreover, the MIC against Staphylococcus aureus is 0.125 µg/mL (≈ 0.152 µM); against Escherichia coli it was 8 µg/mL (≈ 9.72 µM); in the experiment on Haemophilus influenzae it was 0.25 µg/mL (≈ 0.304 µM); in the experiment on Klebsiella pneumoniae, 16 µg/mL (≈ 19.4 µM); against Pseudomonas aeruginosa, 8 µg/mL (≈ 9.72 µM).

For the compound `COC1/C=C/OC2(C)Oc3c(C)c(O)c4c(O)c(c5sc(N6CCN(Cc7ccccc7)CC6)nc5c4c3C2=O)NC(=O)/C(C)=C\C=C\C(C)C(O)C(C)C(O)C(C)C(OC(C)=O)C1C` (stereo unspecified), the MIC in the experiment on Neisseria gonorrhoeae is 0.125 µg/mL (≈ 0.137 µM); in experiment [1] it was 0.063 µg/mL (≈ 0.069 µM); with Streptococcus pyogenes, 0.063 µg/mL (≈ 0.069 µM); in the experiment on Proteus vulgaris, 32 µg/mL (≈ 35 µM); in the experiment on Streptococcus pneumoniae, 0.063 µg/mL (≈ 0.069 µM); with Enterococcus faecalis it was 1 µg/mL (≈ 1.1 µM). Besides, the MIC stood at 0.008 µg/mL (≈ 0.00876 µM) with Staphylococcus aureus; 0.125 µg/mL (≈ 0.137 µM) in experiment [2]; 32 µg/mL (≈ 35 µM) with Escherichia coli; 0.125 µg/mL (≈ 0.137 µM) against Haemophilus influenzae; 64 µg/mL (≈ 70.1 µM) against Klebsiella pneumoniae; 16 µg/mL (≈ 17.5 µM) in the experiment with Pseudomonas aeruginosa.

With `COC1/C=C/OC2(C)Oc3c(C)c(O)c4c(O)c(c5scnc5c4c3C2=O)NC(=O)/C(C)=C\C=C\C(C)C(O)C(C)C(O)C(C)C(O)C1C` (stereo unspecified), the MIC with Neisseria gonorrhoeae was 0.125 µg/mL (≈ 0.179 µM); in [1], 0.008 µg/mL (≈ 0.0115 µM); in the experiment on Streptococcus pyogenes it was 0.125 µg/mL (≈ 0.179 µM); in the experiment with Proteus vulgaris it was 4 µg/mL (≈ 5.74 µM); in the experiment with Streptococcus pneumoniae it was 0.125 µg/mL (≈ 0.179 µM); with Enterococcus faecalis, 4 µg/mL (≈ 5.74 µM). The MIC against Staphylococcus aureus was determined as 0.032 µg/mL (≈ 0.0459 µM); in experiment [2], 0.5 µg/mL (≈ 0.718 µM); with Escherichia coli, 16 µg/mL (≈ 23 µM); against Haemophilus influenzae, 0.125 µg/mL (≈ 0.179 µM); against Klebsiella pneumoniae it was 16 µg/mL (≈ 23 µM); with Pseudomonas aeruginosa, 8 µg/mL (≈ 11.5 µM).

Consider `COC1/C=C/OC2(C)Oc3c(C)c(O)c4c(O)c(c5sc(N6CCCC6)nc5c4c3C2=O)NC(=O)/C(C)=C\C=C\C(C)C(O)C(C)C(O)C(C)C(OC(C)=O)C1C` (stereo unspecified), for which the MIC in the experiment with Neisseria gonorrhoeae was found to be 0.5 µg/mL (≈ 0.619 µM); in [1] it was 0.063 µg/mL (≈ 0.078 µM); in the experiment with Streptococcus pyogenes, 0.008 µg/mL (≈ 0.0099 µM); in the experiment on Proteus vulgaris it was 16 µg/mL (≈ 19.8 µM); in the experiment on Streptococcus pneumoniae, 0.032 µg/mL (≈ 0.0396 µM); against Enterococcus faecalis, 2 µg/mL (≈ 2.48 µM). The MIC against Staphylococcus aureus turned out to be 0.004 µg/mL (≈ 0.00495 µM); in [2], 2 µg/mL (≈ 2.48 µM); with Escherichia coli, 16 µg/mL (≈ 19.8 µM); with Haemophilus influenzae, 0.125 µg/mL (≈ 0.155 µM); in the experiment with Klebsiella pneumoniae, 32 µg/mL (≈ 39.6 µM); with Pseudomonas aeruginosa, 8 µg/mL (≈ 9.9 µM).

Regarding `COc1ccc(N2CCN(c3nc4c(s3)c3c(O)c5c(O)c(C)c6c(c54)C(=O)C(C)(O/C=C/C(OC)C(C)C(OC(C)=O)C(C)C(O)C(C)C(O)C(C)/C=C/C=C(/C)C(=O)N3)O6)CC2)cc1` (stereo unspecified), the MIC in the experiment on Neisseria gonorrhoeae was 0.125 µg/mL (≈ 0.135 µM); in experiment [1], 0.063 µg/mL (≈ 0.0678 µM); in the experiment with Streptococcus pyogenes, 0.125 µg/mL (≈ 0.135 µM); with Proteus vulgaris, 64 µg/mL (≈ 68.9 µM); against Streptococcus pneumoniae, 0.063 µg/mL (≈ 0.0678 µM); against Enterococcus faecalis, 4 µg/mL (≈ 4.31 µM). The MIC against Staphylococcus aureus is 0.063 µg/mL (≈ 0.0678 µM); in [2] it was 0.25 µg/mL (≈ 0.269 µM); in the experiment with Escherichia coli, 8 µg/mL (≈ 8.61 µM); against Haemophilus influenzae it was 0.125 µg/mL (≈ 0.135 µM); against Klebsiella pneumoniae, > 128 µg/mL; against Pseudomonas aeruginosa it was 128 µg/mL (≈ 138 µM).

In the case of `COC1/C=C/OC2(C)Oc3c(C)c(O)c4c(O)c(c5sc(N6CCN(c7ccc(Cl)cc7)CC6)nc5c4c3C2=O)NC(=O)/C(C)=C\C=C\C(C)C(O)C(C)C(O)C(C)C(OC(C)=O)C1C` (stereo unspecified), the MIC against Neisseria gonorrhoeae came to 0.25 µg/mL (≈ 0.268 µM); in experiment [1], 0.063 µg/mL (≈ 0.0675 µM); against Streptococcus pyogenes, 0.125 µg/mL (≈ 0.134 µM); against Proteus vulgaris, 64 µg/mL (≈ 68.6 µM); in the experiment on Streptococcus pneumoniae, 0.063 µg/mL (≈ 0.0675 µM); in the experiment with Enterococcus faecalis, 4 µg/mL (≈ 4.28 µM). Moreover, the MIC is 0.063 µg/mL (≈ 0.0675 µM) in the experiment with Staphylococcus aureus; 1 µg/mL (≈ 1.07 µM) in [2]; 8 µg/mL (≈ 8.57 µM) against Escherichia coli; 0.125 µg/mL (≈ 0.134 µM) in the experiment on Haemophilus influenzae; > 128 µg/mL against Klebsiella pneumoniae; 128 µg/mL (≈ 137 µM) against Pseudomonas aeruginosa.
